Experimental data: ChEMBL document CHEMBL1127578, “Phospholipase C inhibitors: a new class of cytotoxic agents” (J Med Chem, 1994); call rule not given here
Values after ≈ are worked out from the molar mass of the structure shown.

Key:
[1] = Inhibitory activity against phospholipase C isolated from human melanoma
In short: (§1)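 PI-specific PLC partially purified from RPMI 7272 human melanoma xenografts in nude mice (Q-Sepharose then heparin-Sepharose, 0.35 M NaCl eluate), 20–30 μg protein. Enzyme preincubated with compound 5 min at 37 °C in 25 mM imidazole pH 7.2, 100 mM KCl, 1 mM CaCl2, 0.8 mg/mL deoxycholate. Reaction started with 1 mM phosphatidylinositol, run 15 min at 37 °C, stopped with EDTA.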

[2] = Inhibitory activity against phospholipase C isolated from human melanoma; IN-Inactive; in short: as §1
[3] = pKa value was determined; assay type: physicochemical

Row | Compound | IC50 [1] | IC50 [2] | pKa [3]
1 | CC(=O)Oc1cccc2cc([N+](=O)[O-])c(=O)oc12 | 36 µg/mL (≈ 144 µM) | – | –
2 | O=c1oc2cc(O)ccc2cc1[N+](=O)[O-] | – | Not Active | –
3 | O=c1oc2ccc(OCCCCCCCCO)cc2cc1[N+](=O)[O-] | 9.6 µg/mL (≈ 28.6 µM) | – | –
4 | O=[N+]([O-])C1=Cc2ccccc2OC1Nc1cccc([N+](=O)[O-])c1 (stereo unspecified) | 7.5 µg/mL (≈ 23.9 µM) | – | 2.47
5 | CCCCCCCCCCOc1ccc2oc(=O)c([N+](=O)[O-])cc2c1 | – | Not Active | –
6 | CCCCCCCOc1ccc2oc(=O)c([N+](=O)[O-])cc2c1 | – | Not Active | –
7 | CCCCCCOc1ccc2oc(=O)c([N+](=O)[O-])cc2c1 | – | Not Active | –
8 | O=[N+]([O-])C1=Cc2ccccc2OC1Nc1ccccc1 (stereo unspecified) | 11.7 µg/mL (≈ 43.6 µM) | – | 4.4
9 | COc1ccc(NC2Oc3ccccc3C=C2[N+](=O)[O-])cc1 (stereo unspecified) | 12.9 µg/mL (≈ 43.2 µM) | – | 5.31
10 | O=c1oc2c(O)cccc2cc1[N+](=O)[O-] | 24.8 µg/mL (≈ 120 µM) | – | –
11 | CCCCCCCC(=O)Oc1cccc2cc([N+](=O)[O-])c(=O)oc12 | 17 µg/mL (≈ 51 µM) | – | –
12 | CC(=O)Oc1ccc2oc(=O)c([N+](=O)[O-])cc2c1 | 16 µg/mL (≈ 64.2 µM) | – | –
13 | CCCCCCCCCCCCCCCC(=O)Oc1ccc2oc(=O)c([N+](=O)[O-])cc2c1 | 28.5 µg/mL (≈ 64 µM) | – | –
14 | O=c1oc2ccccc2cc1[N+](=O)[O-] | 16.1 µg/mL (≈ 84.2 µM) | – | –
15 | C=CCCCCCCCCC(=O)Oc1ccc2oc(=O)c([N+](=O)[O-])cc2c1 | 3.2 µg/mL (≈ 8.57 µM) | – | –
16 | O=[N+]([O-])C1=Cc2ccccc2OC1Nc1ccccc1[N+](=O)[O-] (stereo unspecified) | 6 µg/mL (≈ 19.2 µM) | – | -0.26

Row | Compound | IC50 [1] | IC50 [2] | pKa [3]
17 | CCCCCCCCCCCCCCCC(=O)Oc1ccc2cc([N+](=O)[O-])c(=O)oc2c1 | – | Not Active | –
18 | CC(C)Oc1ccc2oc(=O)c([N+](=O)[O-])cc2c1 | 23.5 µg/mL (≈ 94.3 µM) | – | –
19 | CCCCCCCCCCCCOc1ccc2oc(=O)c([N+](=O)[O-])cc2c1 | 68.6 µg/mL (≈ 183 µM) | – | –
20 | O=[N+]([O-])C1=Cc2ccccc2OC1Nc1ccc([N+](=O)[O-])cc1 (stereo unspecified) | 14.4 µg/mL (≈ 46 µM) | – | 1
21 | CCCCCCCC(=O)Oc1ccc2cc([N+](=O)[O-])c(=O)oc2c1 | – | Not Active | –
22 | O=[N+]([O-])C1=Cc2ccccc2OC1N1CCOCC1 (stereo unspecified) | 5 µg/mL (≈ 19.1 µM) | – | 8.33
23 | C=CCCCCCCCCOc1ccc2oc(=O)c([N+](=O)[O-])cc2c1 | 45.1 µg/mL (≈ 131 µM) | – | –
24 | COc1ccccc1NC1Oc2ccccc2C=C1[N+](=O)[O-] (stereo unspecified) | 4.5 µg/mL (≈ 15.1 µM) | – | 2.52
25 | CCCCCCCCCCCCCCCC(=O)Oc1cccc2cc([N+](=O)[O-])c(=O)oc12 | 47 µg/mL (≈ 105 µM) | – | –
26 | CC(=O)Oc1ccc2cc([N+](=O)[O-])c(=O)oc2c1 | – | Not Active | –
27 | CCCCCCCC(=O)Oc1ccc2oc(=O)c([N+](=O)[O-])cc2c1 | 4.3 µg/mL (≈ 12.9 µM) | – | –
28 | COc1ccc2oc(=O)c([N+](=O)[O-])cc2c1 | 31 µg/mL (≈ 140 µM) | – | –
29 | O=[N+]([O-])C1=Cc2ccccc2OC1n1cccn1 (stereo unspecified) | 21 µg/mL (≈ 86.3 µM) | – | 2.48
30 | O=c1oc2ccc(O)cc2cc1[N+](=O)[O-] | 10.9 µg/mL (≈ 52.6 µM) | – | –
31 | COc1cccc(NC2Oc3ccccc3C=C2[N+](=O)[O-])c1 (stereo unspecified) | 6.6 µg/mL (≈ 22.1 µM) | – | 4.2
32 | CCCCOc1ccc2oc(=O)c([N+](=O)[O-])cc2c1 | 33.9 µg/mL (≈ 129 µM) | – | –
